Experimental data: ChEMBL document CHEMBL4311966, “Sulfide, sulfoxide and sulfone bridged acyclic nucleoside phosphonates as inhibitors of the Plasmodium falciparum and human 6-oxopurine phosphoribosyltransferases: Synthesis and evaluation” (Eur J Med Chem, 2019)
pIC50, pKi: −log10 of the molar value.

Tests used:
Plasmodium falciparum [1] = experiment: Antimalarial activity against Plasmodium falciparum D6 in erythrocytes assessed as reduction in 3H-hypoxanthine uptake incubated for 96 hrs and 3H-hypoxanthine added after 48 hrs of compound addition
[2] = Cytotoxicity against human HepG2 cells assessed as cell viability at 10 uM; assay type: cell-based; conditions: read-out: Activity
Outline: (§1)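 Percent viability of human HepG2 (hepatocellular carcinoma) and CCRF-CEM (T-cell leukemia) cells after exposure to a single fixed prodrug concentration of 10 μM, expressed relative to untreated control cells.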

Plasmodium falciparum [3] = experiment: Antimalarial activity against chloroquine-resistant Plasmodium falciparum W2 in erythrocytes assessed as reduction in 3H-hypoxanthine uptake incubated for 96 hrs and 3H-hypoxanthine added after 48 hrs of compound addition
[4] = Cytotoxicity against human CCRF-CEM cells assessed as cell viability at 10 uM; assay type: cell-based; conditions: read-out: Activity
Outline: as §1

[5] = Inhibition of Plasmodium falciparum HGPRT using xanthine as substrate by Hanes-plot based method
Outline: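 Ki was determined for PfHGXPRT using xanthine as the substrate, under the conditions used for human HGPRT. The reaction was followed spectrophotometrically at 255 nm, with Δε 4670 M⁻¹ cm⁻¹. Km for xanthine was 189 ± 18 μM.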

[6] = Selectivity index, ratio of Ki for human HGPRT to Ki for Plasmodium falciparum HGPRT
[7] = target: T1, Hypoxanthine-guanine phosphoribosyltransferase (Homo sapiens, UniProt P00492); experiment: Inhibition of human HGPRT using Prib-PP as substrate by Hanes-plot based method
T1 sequence (P00492 whole entry): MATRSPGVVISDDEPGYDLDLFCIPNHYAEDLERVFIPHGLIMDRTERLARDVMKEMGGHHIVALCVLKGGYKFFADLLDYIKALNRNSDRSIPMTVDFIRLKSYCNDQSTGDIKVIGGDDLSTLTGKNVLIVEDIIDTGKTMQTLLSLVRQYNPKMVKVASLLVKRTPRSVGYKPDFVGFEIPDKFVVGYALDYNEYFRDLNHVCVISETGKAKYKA

| Compound | Ratio Ki [6] | pKi [7] | pIC50 (Plasmodium falciparum [1]) | viability at 10 µM [2] [%] | pIC50 (Plasmodium falciparum [3]) | viability at 10 µM [4] [%] | pKi [5] |
| --- | --- | --- | --- | --- | --- | --- | --- |
| CC(C)OC(=O)[C@H](Cc1ccccc1)NP(=O)(CCSCCn1cnc2c(=O)[nH]c(N)nc21)N[C@@H](Cc1ccccc1)C(=O)OC(C)C | – | – | 5.27 | 83 | 5.36 | 106 | – |
| Nc1nc2c(ncn2CCSCCP(=O)(O)O)c(=O)[nH]1 | 4 | 6.40 | – | – | – | – | 7.00 |
| CC(C)OC(=O)[C@H](Cc1ccccc1)NP(=O)(CSCCCn1cnc2c(=O)[nH]c(N)nc21)N[C@@H](Cc1ccccc1)C(=O)OC(C)C | – | – | 5.40 | 95 | 5.28 | 98 | – |
| Nc1nc2c(ncn2CCC[S+]([O-])CP(=O)(O)O)c(=O)[nH]1 (configuration not stated) | 15 | 5.52 | – | – | – | – | 6.70 |
| O=c1[nH]cnc2c1ncn2CC[S+]([O-])CCP(=O)(O)O (configuration not stated) | 4 | 5.40 | – | – | – | – | 6.00 |
| O=c1[nH]cnc2c1ncn2CCCS(=O)(=O)CP(=O)(O)O | 10 | 4.34 | – | – | – | – | 5.35 |
| CC(C)OC(=O)[C@H](Cc1ccccc1)NP(=O)(CCSCCn1cnc2c(=O)[nH]cnc21)N[C@@H](Cc1ccccc1)C(=O)OC(C)C | – | – | 5.36 | 90 | 5.27 | 100 | – |

Continued, in another order:

| Ratio Ki [6] | pKi [7] | Compound | pIC50 (Plasmodium falciparum [1]) | viability at 10 µM [2] [%] | pIC50 (Plasmodium falciparum [3]) | viability at 10 µM [4] [%] | pKi [5] |
| --- | --- | --- | --- | --- | --- | --- | --- |
| > 26 | < 4.10 | O=c1[nH]cnc2c1ncn2CCCSCP(=O)(O)O | – | – | – | – | 5.52 |
| > 22 | < 4.05 | O=c1[nH]cnc2c1ncn2CCS(=O)(=O)CCP(=O)(O)O | – | – | – | – | 5.40 |
| 2.8 | 4.96 | O=c1[nH]cnc2c1ncn2CCC[S+]([O-])CP(=O)(O)O (configuration not stated) | – | – | – | – | 5.40 |
| 1.3 | 5.85 | Nc1nc2c(ncn2CCCSCP(=O)(O)O)c(=O)[nH]1 | – | – | – | – | 5.96 |
| 0.7 | 6.70 | Nc1nc2c(ncn2CC[S+]([O-])CCP(=O)(O)O)c(=O)[nH]1 (configuration not stated) | – | – | – | – | 6.52 |
| 25 | 5.30 | O=c1[nH]cnc2c1ncn2CCSCCP(=O)(O)O | – | – | – | – | 6.70 |
